Results from ChEMBL document CHEMBL3739268, “Structure activity relationships of 4-hydroxy-2-pyridones: A novel class of antituberculosis agents” (Eur J Med Chem, 2015).
Values after ≈ are worked out from the molar mass of the structure shown.

Key:
[1] = system: Mycobacterium tuberculosis; assay: Antituberculosis activity against Mycobacterium tuberculosis H37Rv ATCC 27294 after 5 days; type: functional; settings: H37Rv ATCC 27294, 120 h
[2] = Intrinsic clearance in human liver microsomes; type: ADME; settings: read-out: CLH
Summary of the method: (§1)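 Compound depletion in human, mouse or rat liver microsomes, quantified by LC/MS/MS. In vitro half-life and hepatic extraction ratio measured, and metabolic clearance predicted from these.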

Cytochrome P450 2C9 = Cytochrome P450 2C9 (Homo sapiens, UniProt P11712); assay: Inhibition of CYP2C9 (unknown origin); type: ADME
Chain of Cytochrome P450 2C9 (P11712 whole entry): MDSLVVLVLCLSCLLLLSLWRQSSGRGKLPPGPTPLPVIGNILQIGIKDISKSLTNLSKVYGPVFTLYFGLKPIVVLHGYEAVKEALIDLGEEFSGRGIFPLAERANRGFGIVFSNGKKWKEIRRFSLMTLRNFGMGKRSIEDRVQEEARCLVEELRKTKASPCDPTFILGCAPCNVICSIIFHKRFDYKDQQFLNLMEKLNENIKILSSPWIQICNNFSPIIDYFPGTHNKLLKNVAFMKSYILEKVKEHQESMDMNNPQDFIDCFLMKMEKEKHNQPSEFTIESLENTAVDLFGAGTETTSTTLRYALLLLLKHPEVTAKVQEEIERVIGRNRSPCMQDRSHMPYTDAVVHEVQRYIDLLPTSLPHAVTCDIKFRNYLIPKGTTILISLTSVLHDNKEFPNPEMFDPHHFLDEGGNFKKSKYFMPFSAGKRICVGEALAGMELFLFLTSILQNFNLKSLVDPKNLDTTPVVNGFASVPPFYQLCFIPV

[3] = Volume of distribution at steady state in mouse at 5 mg/kg, iv; type: ADME, organism-based; settings: in vivo, read-out: Vdss
Summary of the method: (§2)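 Mice dosed i.v. at 5 mg/kg (1 mg/mL in 20% 1,2-propanediol, 10% solutol HS15, pH 7.0 buffer). Plasma sampled at 0.02, 0.25, 0.75, 1.5, 3, 8 and 24 h, three mice per time point. Analysed by LC/MS/MS with warfarin as internal standard. Noncompartmental analysis of mean concentration–time profiles.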

[4] = Cmax in mouse at 50 mg/kg, po; type: ADME, organism-based; set-up: dose 50 mg/kg, route oral; settings: in vivo
Cytochrome P450 3A4 = Cytochrome P450 3A4 (Homo sapiens, UniProt P08684); assay: Inhibition of CYP3A4 (unknown origin); type: ADME
Chain of Cytochrome P450 3A4 (P08684 whole entry): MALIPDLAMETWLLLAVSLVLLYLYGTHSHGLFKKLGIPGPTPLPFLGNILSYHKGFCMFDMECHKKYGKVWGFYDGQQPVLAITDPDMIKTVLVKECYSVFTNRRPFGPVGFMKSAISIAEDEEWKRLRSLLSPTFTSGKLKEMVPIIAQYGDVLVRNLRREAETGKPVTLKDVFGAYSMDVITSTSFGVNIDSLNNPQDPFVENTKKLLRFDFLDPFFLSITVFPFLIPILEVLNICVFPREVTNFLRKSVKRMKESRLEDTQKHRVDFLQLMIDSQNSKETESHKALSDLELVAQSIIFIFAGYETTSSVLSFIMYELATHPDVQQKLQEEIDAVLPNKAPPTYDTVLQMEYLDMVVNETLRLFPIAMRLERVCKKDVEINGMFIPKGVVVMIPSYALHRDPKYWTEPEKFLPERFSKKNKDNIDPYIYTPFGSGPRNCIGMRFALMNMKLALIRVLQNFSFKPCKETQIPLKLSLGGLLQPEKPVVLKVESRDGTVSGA

[5] = Terminal half life in mouse at 5 mg/kg, iv; type: ADME, organism-based; settings: in vivo, read-out: beta t1/2 (converted); summary of the method: as §2
Mus musculus [6] = assay: Oral bioavailability in mouse at 50 mg/kg; type: ADME, organism-based; settings: in vivo
Cytochrome P450 2D6 = Cytochrome P450 2D6 (Homo sapiens, UniProt P10635); assay: Inhibition of CYP2D6 (unknown origin); type: ADME
Chain of Cytochrome P450 2D6 (P10635 whole entry): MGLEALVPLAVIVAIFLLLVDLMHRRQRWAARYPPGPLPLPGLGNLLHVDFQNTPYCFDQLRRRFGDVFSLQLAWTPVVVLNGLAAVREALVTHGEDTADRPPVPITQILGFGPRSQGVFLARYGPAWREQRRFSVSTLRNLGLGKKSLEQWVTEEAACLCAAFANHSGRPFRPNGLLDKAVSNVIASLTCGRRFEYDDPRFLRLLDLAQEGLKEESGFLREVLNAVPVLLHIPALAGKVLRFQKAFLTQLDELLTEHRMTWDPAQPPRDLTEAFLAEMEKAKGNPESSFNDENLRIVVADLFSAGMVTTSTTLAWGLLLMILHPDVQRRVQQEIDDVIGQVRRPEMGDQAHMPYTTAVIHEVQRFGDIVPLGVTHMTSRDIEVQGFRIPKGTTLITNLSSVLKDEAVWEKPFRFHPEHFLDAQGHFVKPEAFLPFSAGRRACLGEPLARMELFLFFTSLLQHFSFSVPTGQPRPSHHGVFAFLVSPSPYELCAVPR

[7] = Intrinsic clearance in rat liver microsomes; type: ADME; settings: read-out: CLH; summary of the method: as §1
[8] = Cytotoxicity against human HepG2 cells; type: cell-based
[9] = Inhibition of Mycobacterium tuberculosis InhA
[10] = Tmax in mouse at 50 mg/kg, po; type: ADME, organism-based; settings: in vivo
[11] = Intrinsic clearance in mouse liver microsomes; type: ADME; settings: read-out: CLH; summary of the method: as §1
[12] = system: Mycobacterium tuberculosis; assay: Antituberculosis activity against Mycobacterium tuberculosis H37Rv infected in mouse assessed as log reduction of CFU in lung at 150 mg/kg qd for 7 days in a week for 3 weeks; type: functional
Summary of the method: (§3)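 Acute model: mice infected intranasally day 0 with 10³ H37Rv bacilli; oral dosing began one week post-infection, daily 7 days/week (3 or 4 weeks). Oral vehicle was 0.5% Tween 80/0.5% methyl cellulose for the 3-week study and MEPC (Capmul MCM/Cremophor-RH40/ethanol/pH 6.8 phosphate buffer) for the 4-week study. Lungs homogenized, serial-dilution plated on 7H11 agar for CFU; ethambutol positive control.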

[13] = Solubility of the compound at pH 6.8 after 24 hrs by shake flask method; type: physicochemical; settings: buffer
Summary of the method: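 High-throughput equilibrium shake-flask method. DMSO stock evaporated in filter vials, aqueous buffer added, shaken 24 h on an orbital shaker, then filtered with 30 min further shaking. Filtrate analysed by HPLC.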

Mus musculus [14] = assay: AUC in mouse at 50 mg/kg, po; type: ADME, organism-based; settings: in vivo
[15] = Tmax in mouse at 25 mg/kg, po; type: ADME, organism-based; settings: in vivo
Summary of the method: (§4)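 Plasma sampled at 0.08–24 h, three mice per time point. Plasma extracted with acetonitrile/methanol/acetic acid and quantified by LC/MS/MS (LLOQ 1–3 ng/mL).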

[16] = Cmax in mouse at 25 mg/kg, po; type: ADME, organism-based; set-up: dose 25 mg/kg, route oral; settings: in vivo; summary of the method: as §4
[17] = Plasma clearance in mouse at 5 mg/kg, iv; type: ADME, organism-based; summary of the method: as §2
[18] = Oral bioavailability in mouse at 25 mg/kg; type: ADME, organism-based; settings: in vivo
[19] = system: Mycobacterium tuberculosis; assay: Antituberculosis activity against Mycobacterium tuberculosis H37Rv infected in mouse assessed as log reduction of CFU in lung at 100 mg/kg qd for 7 days in a week for 4 weeks; type: functional; summary of the method: as §3
[20] = system: Mycobacterium tuberculosis; assay: Antituberculosis activity against Mycobacterium tuberculosis H37Rv infected in mouse assessed as log reduction of CFU in spleen at 100 mg/kg qd for 7 days in a week for 4 weeks; type: functional
Summary of the method: (§5)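 Mice infected intranasally with 10³ H37Rv bacilli on day 0; from one week post-infection dosed orally daily, 7 days/week for 4 weeks, in MEPC vehicle (Capmul MCM, Cremophor-RH40, ethanol, 50 mM phosphate pH 6.8). Bacterial load in spleen estimated as log CFU by serial-dilution plating on 7H11 agar; ethambutol positive control.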

[21] = AUC in mouse at 25 mg/kg, po; type: ADME, organism-based; settings: in vivo; summary of the method: as §4
[22] = system: Mycobacterium tuberculosis; assay: Antituberculosis activity against Mycobacterium tuberculosis H37Rv infected in mouse assessed as log reduction of CFU in lung at 30 mg/kg qd for 7 days in a week for 4 weeks; type: functional; summary of the method: as §3
[23] = system: Mycobacterium tuberculosis; assay: Antituberculosis activity against Mycobacterium tuberculosis H37Rv infected in mouse assessed as log reduction of CFU in spleen at 30 mg/kg qd for 7 days in a week for 4 weeks; type: functional; summary of the method: as §5

Compound | MIC50 [1] [µM] | solubility thermodynamic at 24 h [13] [µM] | also measured
Oc1nc2ccccc2c(O)c1-c1ccccc1 | 13.2 (≈ 3.13 µg/mL) | – | –
CC(C)Cc1cc(O)c(-c2ccccc2)c(=O)[nH]1 | 1.54 (≈ 0.375 µg/mL) | 550 (≈ 134 µg/mL) | microsomal CLint [2]: 20 µL/min/mg; IC50 (Cytochrome P450 2C9): > 20 µM; Vd [3]: 0.46 L/kg; Cmax [4]: 13.2 µM; IC50 (Cytochrome P450 3A4): > 20 µM; half-life [5]: 1.21 h; F (Mus musculus [6]): 55%; IC50 (Cytochrome P450 2D6): > 20 µM; microsomal CLint [7]: 3.4 µL/min/mg; CC50 [8]: > 20 µM; IC50 [9]: 9.6 µM; Tmax [10]: 0.5 h; microsomal CLint [11]: 22 µL/min/mg; Activity [12]: 0.95 log10CFU; AUC (Mus musculus [14]): 27.18 µM·h
CC1(C)CCC(Cc2cc(O)c(-c3ccccc3)c(=O)[nH]2)CC1 | 0.05 (≈ 0.0156 µg/mL) | 25 (≈ 7.79 µg/mL) | microsomal CLint [2]: 59 µL/min/mg; Tmax [15]: 6 h; Vd [3]: 0.54 L/kg; Cmax [16]: 13.7 µM; half-life [5]: 1.13 h; clearance [17]: 13.6 mL/min/kg; CC50 [8]: > 20 µM; bioavailability [18]: 66%; Activity [19]: 1.92 log10CFU; IC50 [9]: 0.57 µM; microsomal CLint [11]: 45 µL/min/mg; Activity [20]: 2.8 log10CFU; AUC [21]: 65.8 µM·h; Activity [22]: 1 log10CFU; Activity [23]: 2.5 log10CFU
CC(C)Cc1nc(O)c(-c2ccccc2)c(=O)[nH]1 | > 20 | – | –
COc1nc(CC(C)C)cc(O)c1-c1ccccc1 | > 20 | – | –
CC(C)Cc1cc(O)c(-c2ccccc2)c(=O)n1C | 8.1 (≈ 2.08 µg/mL) | – | –
O=c1[nH]c(CC2CCC2)cc(O)c1-c1ccccc1 | 1.19 (≈ 0.304 µg/mL) | 280 (≈ 71.5 µg/mL) | –
CC(C)Cc1cc(NCc2ccccc2)c(-c2ccccc2)c(=O)[nH]1 | > 20 | – | –
COc1ccc(-c2c(O)cc(CC(C)C)[nH]c2=O)cc1 | > 20 | – | –
CC(C)CCc1cc(O)c(-c2ccccc2)c(=O)[nH]1 | 1.51 (≈ 0.389 µg/mL) | 128 (≈ 32.9 µg/mL) | –
O=c1[nH]c(Cc2ccncc2)cc(O)c1-c1ccccc1 | 6.8 (≈ 1.89 µg/mL) | > 1000 | –
CC(C)Cc1cc(O)c(-c2ccccc2)c(=O)n1Cc1ccccc1 | > 20 | – | –
CC(C)Cc1cc(O)c(-c2ccc(Cl)cc2)c(=O)[nH]1 | > 20 | – | –
CC(C)Cc1cc(O)c(-c2cccc(Cl)c2)c(=O)[nH]1 | 2.67 (≈ 0.742 µg/mL) | – | –
CC(C)Cc1cc(O)c(-c2ccccc2Cl)c(=O)[nH]1 | 3.32 (≈ 0.922 µg/mL) | – | –
CC(C)Cc1ccc(-c2ccccc2)c(=O)[nH]1 | > 20 | – | –
CC(C)Cc1cc(N)c(-c2ccccc2)c(=O)[nH]1 | > 20 | – | –
O=c1[nH]c(CC2CC2)cc(O)c1-c1ccccc1 | 4.53 (≈ 1.09 µg/mL) | 891 (≈ 215 µg/mL) | –
CC(C)Cc1cc(O)c(-c2ccc(F)cc2)c(=O)[nH]1 | 6.75 (≈ 1.76 µg/mL) | – | –
Cc1cc(O)c(-c2ccccc2)c(=O)[nH]1 | > 20 | > 1000 | –
CC(C)Cc1cc(NS(C)(=O)=O)c(-c2ccccc2)c(=O)[nH]1 | > 20 | – | –

Compound | MIC50 [1] [µM] | solubility thermodynamic at 24 h [13] [µM] | also measured
CC(C)Cc1cc(O)c(-c2ccccn2)c(=O)[nH]1 | > 20 | – | –
CC(C)Cc1cc(O)c(-c2ccccc2)c(=O)n1C(C)C | > 20 | – | –
O=c1[nH]c(CC2CCOCC2)cc(O)c1-c1ccccc1 | 10.1 (≈ 2.88 µg/mL) | > 1000 | –
CC(C)Cc1cc(O)c(-c2cccnc2)c(=O)[nH]1 | > 20 | – | –
O=c1[nH]c(CC2CCCC2)cc(O)c1-c1ccccc1 | 0.92 (≈ 0.248 µg/mL) | 144 (≈ 38.8 µg/mL) | –
CC(C)Cc1cc(O)c(-c2ccncc2)c(=O)[nH]1 | > 20 | – | –
CN(C)Cc1cc(O)c(-c2ccccc2)c(=O)[nH]1 | > 20 | 671 (≈ 164 µg/mL) | –
O=c1[nH]c(Cc2ccccc2)cc(O)c1-c1ccccc1 | 1.4 (≈ 0.388 µg/mL) | 40 (≈ 11.1 µg/mL) | –
O=c1[nH]c(CC2CCC(F)(F)CC2)cc(O)c1-c1ccccc1 | 1.32 (≈ 0.422 µg/mL) | 104 (≈ 33.2 µg/mL) | –
CC(C)Cc1cc(O)c(-c2ccccc2F)c(=O)[nH]1 | 6.31 (≈ 1.65 µg/mL) | – | –
CC(C)Cc1cc(O)c(Cc2ccccc2)c(=O)[nH]1 | > 20 | – | –
COc1ccccc1-c1c(O)cc(CC(C)C)[nH]c1=O | > 20 | – | –
COc1cccc(-c2c(O)cc(CC(C)C)[nH]c2=O)c1 | > 20 | – | –
CC(C)Cc1cc(O)c(C2CCCCC2)c(=O)[nH]1 | > 20 | – | –
COc1cc(CC(C)C)[nH]c(=O)c1-c1ccccc1 | > 20 | – | –
CC(C)Cc1cc(O)c(-c2cccc(F)c2)c(=O)[nH]1 | 2.69 (≈ 0.703 µg/mL) | – | –
CC(C)Cc1cc(O)c(-c2ccccc2)c(=O)o1 | 13.8 (≈ 3.37 µg/mL) | – | –
O=c1[nH]c(CC2CCCCC2)cc(O)c1-c1ccccc1 | 0.16 (≈ 0.0453 µg/mL) | 24 (≈ 6.8 µg/mL) | –
COc1nc2ccc(Br)cc2cc1[C@@H](c1ccccc1)[C@@](O)(CCN(C)C)c1cccc2ccccc12 [BEDAQUILINE] | 0.05 (≈ 0.0278 µg/mL) | – | –
NNC(=O)c1ccncc1 [ISONIAZID] | 0.33 (≈ 0.0453 µg/mL) | – | –
O=[N+]([O-])c1cn2c(n1)OC[C@@H](OCc1ccc(OC(F)(F)F)cc1)C2 [PRETOMANID] | 0.4 (≈ 0.144 µg/mL) | – | –
